Assay results from paper PMC7064934 (Environmental Toxicology and Chemistry, 2019).

Assays:
[1] = system: Folsomia candida; test: Collembolan reproduction test; assay type: in vivo; conditions: F. candida; for Times more toxic to survival than its commercial formulation: pure compound vs formulation (LC50)
In short: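 LUFA 2.2 soil spiked with aqueous pure compound or commercial formulation to 50% WHC; nominal control and 0.04–10.0 mg a.s./kg dry soil. Ten 10–12-d-old synchronized juveniles per 30 g soil, 5 replicates, weekly yeast and water top-up. Held 28 d at 20 ± 2 °C, 75% RH. Animals counted by flotation and image analysis. Log-logistic LC50/EC50 fitted on nominal concentrations.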

[2] = system: E. fetida; conditions: cited from earlier work
[3] = octanol/water partition coefficient at pH 7, 20 °C; ref University of Hertfordshire 2018; cited from earlier work
[4] = system: Eisenia andrei; test: Earthworm reproduction test; assay type: in vivo
In short: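 Clitellate 2-mo synchronized worms acclimatized 24 h in clean soil, washed and weighed. Ten per ~600 g spiked LUFA 2.2 soil (nominal 0.04–10.0 mg a.s./kg dry soil, pure or formulation), 4 replicates, horse manure as food, 20 ± 2 °C, 75% RH. Survival and weight change read on day 28. Juveniles extracted on day 56 in a 60 °C water bath. Log-logistic LC50/EC50 fitted on nominal concentrations.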

[5] = assay type: physicochemical; conditions: E. andrei test soil, nominal 10 thiamethoxam, t=56 days
In short: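 Soil (5 g) sampled from replicate jar 4 on days 0, 28 and/or 56 and stored at –20 °C. Extracted by QuEChERS and analysed by reverse-phase LC–MS/MS at an external lab; detection limit 0.01 mg a.s./kg dry soil. Soils were also screened for the parent's conversion product. DT50 derived as ln(2)/k from first-order decay without lag.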

[6] = system: earthworm; conditions: survival; ref National Registration Authority for Agricultural and Veterinary Chemicals (2001); cited from earlier work

N#C/N=C1\SCCN1Cc1ccc(Cl)nc1 [Thiacloprid, thiacloprid]
Times more toxic to reproduction than to survival [1]: approximately 3
LC50 ([2]; ref Feng et al. (2015)): 8.43 mg/kg

CN/C(=N\[N+](=O)[O-])NCc1cnc(Cl)s1 [Clothianidin, clothianidin]
Times more toxic than thiacloprid ([1]; LC50 comparison): approximately 100
Log K OW [3]: 0.95

O=[N+]([O-])NC1=NCCN1Cc1ccc(Cl)nc1 [Imidacloprid, imidacloprid]
Times more toxic to reproduction than its commercial formulation ([1]; pure compound vs formulation (EC50)): 4

CN1COCN(Cc2cnc(Cl)s2)/C1=N\[N+](=O)[O-] [Thiamethoxam, thiamethoxam]
Toxicity to E. andrei at the concentrations tested (in words) ([4]; highest concentration tested 10 mg a.s./kg dry soil, survival and reproduction): no toxicity
Concentration of clothianidin measured (conversion product of thiamethoxam) [5]: 0.09 mg a.s./kg dry soil
Log K OW [3]: –0.13
LC50, acute toxicity tests (14 d) [6]: > 1000 mg a.s./kg dry soil

C/C(=N\C#N)N(C)Cc1ccc(Cl)nc1 [Acetamiprid, acetamiprid]
Times more toxic to the survival of the earthworms compared with thiacloprid ([4]; E. andrei, LC50 comparison): 10
Times more toxic to survival than its commercial formulation [1]: 3
Times more toxic to survival than its commercial formulation ([1]; listed as acetamiprid): 4
Log K OW [3]: 0.8
EC50s ([2]; ref Wang et al. (2012), Ge et al. (2018), Wang et al. (2015)): approximately 0.30 mg a.s/kg dry soil
